{"source": "paper PMC9183947", "about": "(Molecular imaging and biology, 2021)", "key": {"[1]": {"biological_target": "VLA-4 (integrin α4β1) on BPRα cells (Mus musculus, UniProt P09055+Q00651)", "sequence (Q00651 41-1039)": "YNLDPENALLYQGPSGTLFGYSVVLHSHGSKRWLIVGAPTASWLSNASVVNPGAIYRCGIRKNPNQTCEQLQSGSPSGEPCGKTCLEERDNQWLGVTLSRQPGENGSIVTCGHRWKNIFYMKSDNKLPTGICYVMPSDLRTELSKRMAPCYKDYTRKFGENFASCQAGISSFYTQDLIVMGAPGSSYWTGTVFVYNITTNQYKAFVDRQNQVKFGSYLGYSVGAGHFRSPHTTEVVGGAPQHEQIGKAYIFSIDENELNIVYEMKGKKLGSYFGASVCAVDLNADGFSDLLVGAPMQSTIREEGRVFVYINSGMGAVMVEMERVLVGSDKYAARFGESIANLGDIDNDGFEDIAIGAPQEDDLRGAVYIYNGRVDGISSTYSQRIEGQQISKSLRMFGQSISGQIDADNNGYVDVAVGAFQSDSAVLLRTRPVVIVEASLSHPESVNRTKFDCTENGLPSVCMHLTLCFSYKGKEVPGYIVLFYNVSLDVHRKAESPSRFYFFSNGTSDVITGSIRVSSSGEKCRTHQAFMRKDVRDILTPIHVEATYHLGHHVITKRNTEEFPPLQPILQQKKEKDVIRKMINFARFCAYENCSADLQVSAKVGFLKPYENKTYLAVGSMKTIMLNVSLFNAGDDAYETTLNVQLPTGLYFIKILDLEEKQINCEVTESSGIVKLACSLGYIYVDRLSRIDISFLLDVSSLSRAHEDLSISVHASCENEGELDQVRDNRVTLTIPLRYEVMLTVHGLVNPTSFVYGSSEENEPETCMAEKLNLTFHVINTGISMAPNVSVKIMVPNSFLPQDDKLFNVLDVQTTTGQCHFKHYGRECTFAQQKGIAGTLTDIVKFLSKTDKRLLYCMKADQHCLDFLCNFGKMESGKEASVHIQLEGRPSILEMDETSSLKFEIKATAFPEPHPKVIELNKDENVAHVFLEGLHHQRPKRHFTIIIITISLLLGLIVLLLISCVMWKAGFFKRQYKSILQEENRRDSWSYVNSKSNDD", "sequence (P09055 21-798)": "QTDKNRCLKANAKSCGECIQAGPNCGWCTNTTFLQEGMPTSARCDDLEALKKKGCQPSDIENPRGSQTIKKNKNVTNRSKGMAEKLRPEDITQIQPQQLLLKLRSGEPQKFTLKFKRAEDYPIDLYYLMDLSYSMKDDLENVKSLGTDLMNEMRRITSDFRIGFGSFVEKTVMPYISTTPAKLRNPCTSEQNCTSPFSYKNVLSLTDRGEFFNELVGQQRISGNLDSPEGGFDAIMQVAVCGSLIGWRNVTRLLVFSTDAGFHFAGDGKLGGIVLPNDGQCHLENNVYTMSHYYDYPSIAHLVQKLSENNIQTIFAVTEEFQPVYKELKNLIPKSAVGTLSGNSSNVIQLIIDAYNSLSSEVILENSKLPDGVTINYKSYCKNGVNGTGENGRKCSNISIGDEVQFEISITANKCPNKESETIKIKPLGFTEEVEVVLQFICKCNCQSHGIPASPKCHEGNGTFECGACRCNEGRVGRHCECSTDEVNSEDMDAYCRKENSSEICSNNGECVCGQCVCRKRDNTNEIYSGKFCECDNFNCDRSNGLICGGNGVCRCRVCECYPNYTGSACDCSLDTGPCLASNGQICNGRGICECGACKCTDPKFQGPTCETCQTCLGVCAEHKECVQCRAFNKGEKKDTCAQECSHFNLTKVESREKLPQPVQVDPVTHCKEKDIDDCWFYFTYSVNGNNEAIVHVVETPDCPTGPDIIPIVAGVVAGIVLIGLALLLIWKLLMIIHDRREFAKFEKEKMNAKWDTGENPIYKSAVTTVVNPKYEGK", "assay": "Saturation binding of [64Cu]-LLP2A to BPRα cells", "conditions": "normalized to cellular protein, triplicate"}, "BPR cells (VLA-4−) [2]": {"system": "BPR cells (VLA-4−)", "assay": "Saturation binding of [64Cu]-LLP2A to BPR cells", "set-up": "species or system mouse"}, "BPR cells (VLA-4−) [3]": {"system": "BPR cells (VLA-4−)", "assay": "[64Cu]-LLP2A internalization assay, BPR cells", "type": "cell-based, mouse", "conditions": "15 min - 4 h at 37°C", "summary_of_the_method": "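Cells (1 x 10^5/well, seeded 24 h) were held in DMEM/1% BSA/1 mM Mn2+. Blocked wells first had 10 μg unlabelled PEG4 peptide for 15 min at 37°C. Each well then received 0.44 MBq radiotracer (3.43 MBq/nmol) at 37°C for 15 min, 2 h or 4 h. Surface activity was stripped with 20 mM sodium acetate pH 4.0 (10 min). Lysates were γ-counted, corrected for background, block and decay, and normalised to protein; n=3.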"}, "[4]": {"assay": "Biodistribution in BPR tumor-bearing mice", "type": "in vivo, C57BL/6 mice", "conditions": "both, C57BL/6, mouse, iv, 7.4 MBq, total radioactivity", "summary_of_the_method": "(§1)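 Male and female C57BL/6 mice (4–6 weeks old) carried s.c. right-flank tumours from 5 x 10^5 cells in an equal volume of Matrigel. They received 7.4 MBq radiotracer (57.2 MBq/nmol) via lateral tail vein and were euthanised right after 24 h imaging (n=6; 3m/3f). Tissues and tumour were weighed and γ-counted. %IA/g was decay-corrected against an injected-dose standard.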"}, "[5]": {"assay": "Biodistribution in BPRα tumor-bearing mice", "type": "in vivo, C57BL/6 mice", "conditions": "both, C57BL/6, mouse, iv, 7.4 MBq, total radioactivity", "summary_of_the_method": "as §1"}, "s.c. BPR and BPRα tumors": {"system": "s.c. BPR and BPRα tumors", "assay": "PET/CT imaging of BPR and BPRα tumor models", "type": "in vivo, C57BL/6 mice", "summary_of_the_method": "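Mice bore s.c. flank tumours (5 x 10^5 cells plus Matrigel; n=9 per line, 3m/6f) and received 7.4 MBq radiotracer i.v. (57.2 MBq/nmol). Under 2% isoflurane, static 10-min PET/CT scans were taken at 4 and 24 h and reconstructed by OSEM-3D. ROIs were drawn on CT. SUV = activity concentration x body weight/injected dose. Tumour-to-muscle SUV ratios were derived.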"}, "[6]": {"system": "B16F10 melanoma cells (VLA-4+)", "conditions": "previously reported; cited from earlier work"}, "[7]": {"conditions": "previously demonstrated, cited from earlier work"}}, "note": "“Also recorded” adds a separate entry of the source. Starred links: 1 amine or outer side, 2 acyl side, 3 side chain; linkers in the order of their positions; H or OH if unused. Non-standard residues stand in square brackets, D forms with d. Residues, ends and D or L forms follow the SMILES beside them. Groups on a side chain read outwards from the residue. *: point of attachment. Acryloyl(3-(3-pyridyl),E) = O=C(/C=C/c1cccnc1)*; X2 = O=C(CN1CCCN2CCN(CCCN(CP(=O)(O)O)CC2)CC1)*; X1 = O=C(Cc1ccc(N[*:1])cc1)[*:2]; Aad = N[C@@H](CCCC(=O)O)C(=O)O; NH(2-Me-phenyl) = Cc1ccccc1N*; PEG4 = NCCOCCOCCOCCOCCC(=O)O; Ac6c = NC1(C(=O)O)CCCCC1; CO = O=C([*:1])[*:2]", "data": [{"smiles": "Cc1ccccc1NC(=O)Nc1ccc(CC(=O)N[C@@H](CCCCNC(=O)/C=C/c2cccnc2)C(=O)N[C@@H](CCCC(=O)O)C(=O)NC2(C(=O)N[C@@H](CCCCNC(=O)CCOCCOCCOCCOCCNC(=O)CN3CCCN4CCN(CCCN(CP(=O)(O)O)CC4)CC3)C(N)=O)CCCCC2)cc1", "note": "[[^64Cu]-LLP2A, [^64Cu]-CB-TE1A1P-PEG4-LLP2A, metal not drawn] ({NH(2-Me-phenyl)-CO}-[X1]K(Acryloyl(3-(3-pyridyl),E))[Aad][Ac6c]K([PEG4-X2])-NH2; N-terminus and C-terminus assumed)", "values": [{"measurement": "Bmax", "setting": "[1]", "value": "145 ± 8.8", "unit": "fmol/mg"}, {"measurement": "binding to BPR cells (saturation binding)", "setting": "BPR cells (VLA-4−) [2]; 1-100 nM tracer, on ice 2 h, blocked with LLP2A-PEG4", "value": "indeterminate binding; also recorded: no saturation occurs"}, {"measurement": "Bmax", "setting": "BPR cells (VLA-4−) [2]; model fit poor, R^2=0.0002", "value": "not interpretable"}, {"measurement": "internalization", "setting": "BPR cells (VLA-4−) [3]", "value": "undetectable"}, {"measurement": "tissue uptake at 24 h", "setting": "[4]; spleen", "value": "8.1 ± 4.4", "unit": "%ID/g"}, {"measurement": "tissue uptake at 24 h", "setting": "[4]; thymus", "value": "3.5 ± 0.9", "unit": "%ID/g"}, {"measurement": "tissue uptake at 24 h", "setting": "[4]; tumor", "value": "1.7 ± 0.2", "unit": "%ID/g"}, {"measurement": "tissue uptake at 24 h", "setting": "[5]; bone marrow", "value": "1.6 ± 0.5", "unit": "%ID/g"}, {"measurement": "tissue uptake at 24 h", "setting": "[5]; spleen", "value": "6 ± 1.9", "unit": "%ID/g"}, {"measurement": "tissue uptake at 24 h", "setting": "[5]; thymus", "value": "4.2 ± 4", "unit": "%ID/g"}, {"measurement": "tissue uptake at 24 h", "setting": "[5]; tumor", "value": "2.8 ± 0.2", "unit": "%ID/g"}, {"measurement": "tumor uptake in BPRα relative to BPR (PET/CT)", "setting": "s.c. BPR and BPRα tumors; 4h post-injection, 7.4 MBq i.v., n=9 each, p=0.0021", "value": "significant increase"}, {"measurement": "tumor-to-muscle ratio of BPRα vs. BPR (PET/CT SUV)", "setting": "s.c. BPR and BPRα tumors; 4h post-injection, n=9, p=0.0005", "value": "significantly greater"}, {"measurement": "BPRα tumor uptake (PET/CT)", "setting": "s.c. BPR and BPRα tumors; 24h post-injection, n=9", "value": "remained detectable"}, {"measurement": "Bmax", "setting": "[6]", "value": "300 ± 4.5", "unit": "fmol/mg"}, {"measurement": "stability in human serum", "setting": "[7]; human serum", "value": "stability in human serum"}, {"measurement": "binding of the conjugate to plasma proteins", "setting": "[7]", "value": "negligible"}]}]}
